Assay: Toxicity liver stage against HepG2, at 10uM
Assay type: cell-based
Set-up: test concentration 10 uM, cell line HepG2-A16-CD81EGFP
Conditions: human, HepG2-A16-CD81EGFP cells; read-out: INHIBITION
Summary of the method: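 Uninfected HepG2-A16-CD81EGFP cells, 3 × 10^3 per well, 1536-well, plated on prespotted compound at 10 μM final, parasite-free screening media added to match infected plates; puromycin 10 μM positive, DMSO 0.5% negative; run in parallel with 48 h PbLuc assay at 37 °C, 5% CO2; viability by CellTiter-Glo luminescence, normalized to controls.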
For `CC(C)Oc1cccc(C(=O)C2CCCN(C(=O)c3cncs3)C2)c1` (centres undefined), the cytotoxicity at 10 µM was 3.19%. `COc1ccc(OC)c(CNc2c(O)c(=O)c2=O)c1` gave a cytotoxicity at 10 µM of 7.08%. Molecule `Cc1cc(C)nc(N2CCC(C(=O)Nc3n[nH]c(C)n3)CC2)n1` has a cytotoxicity at 10 µM of 8.78%. With `O=C(c1ccc2[nH]cnc2c1)N1CCC(Oc2cccnc2)CC1` the cytotoxicity at 10 µM was -12.8%. In the case of `CCOCc1cncc2c1CCN(S(=O)(=O)c1ccc(C)cc1)C2`, the cytotoxicity at 10 µM is reported as 11.2%. `O=C(Cc1cccs1)N1CCc2nnc(COc3cncnc3)n2CC1` gave a cytotoxicity at 10 µM of 8.61%. For `CC(C)N1c2sc(-c3ccsc3)nc2CC1C(=O)NC1CCCC1` (centres undefined), the cytotoxicity at 10 µM was 9.1%. With `Cc1noc([C@@]23CCO[C@@H]2CCN(C(=O)CCC(C)C)C3)n1` the cytotoxicity at 10 µM was 10.3%. Work on `Cn1cc(CN2CC[C@H]3C[C@@H](c4nc(C5CC5)cs4)O[C@@H]3C2)cn1` yielded a cytotoxicity at 10 µM of 8.84%. `CNC(=O)C1Cn2ccnc2C2(CCN(C(=O)c3ccccn3)CC2)O1` (centres undefined) showed a cytotoxicity at 10 µM of -144%. `CCN(CC)C(=O)c1ccn(COc2cccc(Cl)c2Cl)n1` gave a cytotoxicity at 10 µM of 49.4%. In the case of `Cc1cc(C)n(CCC(=O)N2CCC(c3nc(C)no3)CC2)n1`, the cytotoxicity at 10 µM is reported as 23.3%. In the case of `CCn1nc(C)c2nc(C(C)C)nc(NCC(C)C)c21`, the cytotoxicity at 10 µM is reported as 15.5%. `Cc1noc(C)c1-c1cncc(C2CCCN2Cc2ncc[nH]2)n1` (centres undefined) showed a cytotoxicity at 10 µM of -8.89%. In the case of `O=C(Cc1ccsc1)N1CCCCC1c1ccn2ccnc2n1` (centres undefined), the cytotoxicity at 10 µM is reported as -9.91%. Molecule `Cc1cccc(Oc2nccnc2C2CCN(C(=O)C(C)(C)N)CC2)c1` has a cytotoxicity at 10 µM of -9.44%. With `CN1CC(=O)N(C2CCNCC2)Cc2c(NCC(C)(C)C)ncnc21` the cytotoxicity at 10 µM was 6.2%. In the case of `CC1CCCCN1C(=O)c1ccc(=O)[nH]n1` (centres undefined), the cytotoxicity at 10 µM is reported as 3.95%. For `CC(C)c1nc(CS(=O)(=O)Cc2noc(C3CC3)n2)cs1`, the cytotoxicity at 10 µM was 6.16%. With `COc1cc(Br)c(CNC(C)c2nnc3n2CCC3)cc1OC` (centres undefined) the cytotoxicity at 10 µM was -43.2%. In the case of `COc1ccc2c(c1)CC(NCc1cccc(CO)c1)CC2` (centres undefined), the cytotoxicity at 10 µM is reported as -51.8%. `CN1CCN(c2ccc(NCc3ccc([S+](C)[O-])cc3)cn2)CC1` (centres undefined) gave a cytotoxicity at 10 µM of 9.84%. Work on `CCC(=O)NCC(=O)N(C)C(c1ccc(Cl)cc1)c1cccnc1` (centres undefined) yielded a cytotoxicity at 10 µM of 3.88%. For `NC(=O)CCN(CC(=O)NCc1cccs1)c1ccc(F)cc1`, the cytotoxicity at 10 µM was 8.75%. In the case of `CCSCc1ccc(C(=O)N2CCCN(CC)CC2)cc1`, the cytotoxicity at 10 µM is reported as -5.95%. Work on `CCc1c(NCc2ccncc2)cnn1CC(C)C` yielded a cytotoxicity at 10 µM of 7.81%. `CCS(=O)(=O)N(C)C1CCN(C(=O)c2ccc(Cl)cc2)CC1` showed a cytotoxicity at 10 µM of -5.87%. In the case of `CSCC(C)(O)CNC(=O)c1ccc(F)cc1Br` (centres undefined), the cytotoxicity at 10 µM is reported as 0.369%. Molecule `CCN1CCN(C(=O)c2ccnc(N(C)C)c2)CC1` has a cytotoxicity at 10 µM of -0.0916%. For `COc1cc(C(=O)N(Cc2cccs2)C2CC2)cc2c1OCCO2`, the cytotoxicity at 10 µM was 8.45%. For `CC(C(=O)N1CCCC1)N1CCCN(C(=O)Oc2ccccc2)CC1` (centres undefined), the cytotoxicity at 10 µM was 3.4%. `COc1ncccc1C(=O)N1CCCC1c1nc(-c2ccccc2)n[nH]1` (centres undefined) gave a cytotoxicity at 10 µM of -8.76%. In the case of `Clc1ccc2cccnc2c1CN1CCn2c(nnc2C2CC2)C1`, the cytotoxicity at 10 µM is reported as -2.19%. With `CC(C)(CO)CCCNC(=O)NC1(C)Cc2ccccc2C1` the cytotoxicity at 10 µM was -1%. With `COc1ccc(N(Cc2ccco2)C(=O)C2CCOC2)cc1F` (centres undefined) the cytotoxicity at 10 µM was -10.8%. For `COc1ccc(NC(=O)c2ccccc2NCc2ncnn2C)cc1`, the cytotoxicity at 10 µM was 2.06%. Molecule `CC1CN(C)CCN1C(=O)Nc1nc(-c2cccn2C)cs1` (centres undefined) has a cytotoxicity at 10 µM of -2.38%. Molecule `Cc1ncsc1CNC(=O)N(Cc1ccccc1)CC(C)(C)O` has a cytotoxicity at 10 µM of -10.2%. In the case of `CCNC(=O)CN(CC)Cc1nc2c(F)cccc2n1CC`, the cytotoxicity at 10 µM is reported as 9.57%. Work on `COc1ccc2nc(C)c(C(=O)NCCN3CCS(=O)(=O)CC3)cc2c1` yielded a cytotoxicity at 10 µM of -15.2%. `CC(Sc1nnc(C2CC2)n1CC(N)=O)c1ccc(F)cc1F` (centres undefined) showed a cytotoxicity at 10 µM of -1.7%. `CO[C@H]1CC[C@H]2[C@H]1OCCN2C(=O)c1nn(C)c2ccccc12` showed a cytotoxicity at 10 µM of 5.33%. Work on `Cc1ccc(N2CCC3(CCN(Cc4csc(C)n4)C3=O)C2)nn1` (centres undefined) yielded a cytotoxicity at 10 µM of -111%. Work on `c1cc(CN2CCCC3(CCN(CC4CCCO4)CC3)C2)n[nH]1` (centres undefined) yielded a cytotoxicity at 10 µM of -101%. `COc1ccc(CN2Cc3cn(C)nc3C(COCC3CC3)C2)cc1` (centres undefined) gave a cytotoxicity at 10 µM of -78.5%. With `COCC(=O)N1CCC2(CCCN(Cc3cnn(C)c3)C2)C1` (centres undefined) the cytotoxicity at 10 µM was -73.3%. In the case of `CCNc1nc(-c2cccnc2)c(-c2ccnc(NS(C)(=O)=O)n2)s1`, the cytotoxicity at 10 µM is reported as -12.3%. `CCn1nc(CC(C)C)cc1C(=O)NCc1c(C)cc(C)nc1OC` showed a cytotoxicity at 10 µM of 1.66%. `Cc1cccc(=O)n1CCC(=O)N1CC[C@@](O)(C2CCC2)[C@H](C)C1` showed a cytotoxicity at 10 µM of 5.8%. `O=C(NCCc1noc(C2CCCC2)n1)c1cn2ccsc2n1` gave a cytotoxicity at 10 µM of -0.454%. Work on `COC(=O)C1CCN(CC2(c3ccc(C)cn3)CCNCC2)CC1` yielded a cytotoxicity at 10 µM of -0.471%. `Cc1cnc(NCC(C)(C)N2CCN(C)CC2)nc1` showed a cytotoxicity at 10 µM of -4.52%. For `CN1CCCCC1CCC(=O)NCCCn1nccc1C1CC1` (centres undefined), the cytotoxicity at 10 µM was -22.9%. `O=C(O)c1cc(-c2cccnc2)cc(S(=O)(=O)NCc2ccccn2)c1` showed a cytotoxicity at 10 µM of -49.9%.
